This is an account of results in ChEMBL document CHEMBL1134374, “High-throughput permeability pH profile and high-throughput alkane/water log P with artificial membranes” (J Med Chem, 2001).

Series [1] in a line: Effective permeability corrected for ionization. The class given is ADME. In outline:
(§1)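 Derived from hexadecane-membrane Pe measured across a pH range, combined with aqueous pKa. Pe is corrected for ionization to give Pul. Pul is then corrected for the unstirred water layer by the Gutknecht–Tosteson relation to give the intrinsic permeability P0.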

The nature of series [2]: Intrinsic permeability of the compound. Format: ADME. In outline:
as §1

Series [3] in a line: Effective permeability (Pe) across a hexadecane membrane (pH 6.8). The class given is ADME. In outline: (§2)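 Passive permeation from donor to acceptor across a polycarbonate filter (3 µm pores, 9–10 µm thick) coated with hexadecane left after hexane evaporation. Donor held 50 µg/mL compound in buffer with 5% DMSO and 100 mM KCl; acceptor held buffer with 5% DMSO. Incubated 5 h at room temperature with light shaking. Acceptor UV absorbance read at 260–290 nm. Wells below 5 kΩ resistance discarded.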

A short description of series [4]: Highest effective permeability across hexadecane membrane (pH 4-8). The class given is ADME. In outline: as §2
Series [5] in a line: % absorbed in human GI-tract. Format: ADME, organism-based. Particulars: in vivo, read-out: % absorbed.
Series [6] in a line: Partition coefficient (logD6.8). Format: physicochemical. To be noted: octanol/water, pH 6.8.
A short description of series [7]: Partition coefficient (logP) (hexadecane). The class given is physicochemical. Particulars: hexadecane/water.
Series [8] is described as follows: Effective permeability measured with HDM assay. Format: ADME. In outline: as §2
A short description of series [9]: Intrinsic permeability measured with HDM assay. Format: ADME. Put shortly: as §1

As to `CC(C(=O)O)c1cccc(C(=O)c2ccccc2)c1` (configuration not stated) [KETOPROFEN], the “Log Pe,max” value in [1] was -3.6. The “Log Po” value in [2] was -2.7.

As to `NC(N)=Nc1nc(CSCCC(N)=NS(N)(=O)=O)cs1` [FAMOTIDINE], the “Log Pe” value was -4.6 cm s-1 in series [3] and -4.3 cm s-1 in series [4]. Besides, the Fa in [5] came to 45%. Besides, in series [6] (read-out: logD), the logD (commonly lipophilicity at a set pH, counting ionised and neutral species) was -0.8.

Turning to `NC(=O)N1c2ccccc2C=Cc2ccccc21` [CARBAMAZEPINE], the “Log Pe” value in series [3] and in series [4] was -3.9 cm s-1 in each case. Moreover, in series [6] (read-out: logD), the logD was determined as 2.4.

On to `O=C(O)c1ccccc1O` [SALICYLIC ACID], for which the logP (in general, a log measure of how a compound divides between an organic and an aqueous phase) in [7] is given as -1. Also, the “Log Pe,max” value in series [1] was -3.4. The “Log Po” value in series [2] is -3.2.

With `O=C(O)CN(CCN(CC(=O)O)Cc1ccccc1O)Cc1ccccc1O`, the “Log Pe” value in series [3] and in series [4] was -5.1 cm s-1 throughout. The Fa in series [5] is 5%. The logD in series [6] (read-out: logD) is -0.2.

As for `N=C(N)NC(=O)c1nc(Cl)c(N)nc1N` [AMILORIDE], the “Log Pe” value in series [3] is -4.6 cm s-1; in [4], -4.4 cm s-1. The Fa in series [5] amounted to 50%. The logD in series [6] (read-out: logD) is -2.1.

Regarding `CN1CCN(C2=Nc3cc(Cl)ccc3Nc3ccccc32)CC1` [CLOZAPINE], the Fa in series [5] is 100%. This compound gave a logD in series [6] of 3.

`CCN1CCCC1CNC(=O)c1cc(S(N)(=O)=O)ccc1OC` (configuration not stated) [SULPIRIDE]: the “Log Pe” value in series [3] and in series [4] was -4.6 cm s-1 each time.

On to `CC(CCc1ccccc1)NCC(O)c1ccc(O)c(C(N)=O)c1` (configuration not stated) [LABETALOL], for which the “Log Pe” value in series [3] is reported as -4.2 cm s-1; in series [4] it was -3.8 cm s-1. Also, the Fa in series [5] came out at 90%. Moreover, in series [6] (read-out: logD), the logD was 0.5.

`CC(C)Cc1ccc(C(C)C(=O)O)cc1` (configuration not stated) [IBUPROFEN] yielded a logP in series [7] of 1.95. The “Log Pe,max” value in series [1] and in [8] was -3.7 in each case. Besides, the “Log Po” value in [2] and in [9] was -0.9 in each case.

As for `CC(C)(C)NCC(O)c1cc(O)cc(O)c1` (configuration not stated) [TERBUTALINE], the “Log Pe” value in series [3] and in [4] was -4.1 cm s-1 throughout. Besides, in series [5], the Fa is 70%. Moreover, the logD in series [6] (read-out: logD) is -2.

As for `CC(=O)CC(c1ccccc1)c1c(O)c2ccccc2oc1=O` (configuration not stated) [WARFARIN], in [7], the logP was found to be 1. For the same compound, the “Log Pe” value in [3] and in [4] was -3.8 cm s-1 in each case. Besides, in [1], the “Log Pe,max” value is recorded as -3.6. In addition, the “Log Po” value in series [2] is given as -2.3. Moreover, the logD in [6] (read-out: logD) worked out at 0.6.

In the case of `CC(C)NCC(O)COc1cccc2ccccc12` (configuration not stated) [PROPRANOLOL], the entries for the “Log Pe” value in [3] and in series [4] were -4.4 cm s-1 and -4 cm s-1, respectively.

Take `Cc1ccccc1N1C(=O)c2cc(S(N)(=O)=O)c(Cl)cc2NC1C` (configuration not stated) [METOLAZONE]: the “Log Pe” value in series [3] and in series [4] was -4.6 cm s-1 each time. Moreover, in [6] (read-out: logD), the logD was 4.1.

For the compound `CN(Cc1cnc2nc(N)nc(N)c2n1)c1ccc(C(=O)N[C@@H](CCC(=O)O)C(=O)O)cc1` [METHOTREXATE], the “Log Pe” value in [3] and in series [4] was -4.7 cm s-1 throughout. In series [5], the Fa was 20%. Also, the pH-dependent lipophilicity (logD) in series [6] (read-out: logD) was -3.

Turning to `CN1C(C(=O)Nc2ccccn2)=C(O)c2ccccc2S1(=O)=O` [PIROXICAM], the figures for the “Log Pe” value in series [3] and in [4] were -4 cm s-1 and -3.3 cm s-1, respectively. For the same compound, the logD in series [6] (read-out: logD) worked out at 0.3.

As for `CC(=O)[C@H]1CC[C@H]2[C@@H]3CCC4=CC(=O)CC[C@]4(C)[C@H]3CC[C@]12C` [PROGESTERONE], the “Log Pe” value in series [3] and in series [4] was -3.8 cm s-1 each time. Moreover, the Fa in [5] was 91%. Moreover, the logD in series [6] (read-out: logD) was 4.3.

As for `C=CCc1ccccc1OCC(O)CNC(C)C` (configuration not stated) [ALPRENOLOL], the logP in series [7] is 1.3. For the same compound, the “Log Pe” value in [3] and in series [4] was -4 cm s-1 each time. In series [1], the “Log Pe,max” value is -3.6. For the same compound, the “Log Po” value in series [2] was -1.6. For the same compound, the logD in [6] (read-out: logD) is 0.3.

For `NS(=O)(=O)c1cc2c(cc1Cl)NCNS2(=O)=O` [HYDROCHLOROTHIAZIDE], the “Log Pe” value in series [3] is reported as -4.7 cm s-1; in series [4], -4.2 cm s-1. The Fa in [5] was determined as 67%.

As for `CN(C)CCCN1c2ccccc2Sc2ccc(Cl)cc21` [CHLORPROMAZINE], the logP in [7] amounted to 4.7. Further, the “Log Pe” value is recorded as -3.7 cm s-1 in [3] and -3.5 cm s-1 in series [4]. Also, the “Log Pe,max” value in series [1] is recorded as -3.6. The “Log Po” value in series [2] was 1.3. In [5], the Fa was determined as 100%. In addition, in series [6] (read-out: logD), the logD is 2.9.

For `CC(=O)N(O)CCCCCNC(=O)CCC(=O)N(O)CCCCCNC(=O)CCC(=O)N(O)CCCCCN` [DEFEROXAMINE], the “Log Pe” value in [3] and in [4] was -5.3 cm s-1 in each case. In addition, the Fa in series [5] turned out to be 2%. In addition, in series [6] (read-out: logD), the logD is -3.

`O=C1NC(=O)C(c2ccccc2)(c2ccccc2)N1` [PHENYTOIN]: the logP in [7] was -0.3. Moreover, the “Log Pe” value in series [3] and in series [4] was -4 cm s-1 each time. Also, the “Log Pe,max” value in series [1] was -4.4. Besides, the “Log Po” value in series [2] is -3.6. Besides, the Fa in series [5] turned out to be 90%. Besides, the logD in [6] (read-out: logD) came to 2.2.

As for `CCCCC(=O)N(Cc1ccc(-c2ccccc2-c2nnn[nH]2)cc1)[C@H](C(=O)O)C(C)C`, the Fa in series [5] came out at 55%. Further, the logD in series [6] (read-out: logD) is -1.6.

Consider `C[C@]12CC[C@H]3[C@@H](CCC4=CC(=O)CC[C@@]43C)[C@@H]1CC[C@@H]2O` [TESTOSTERONE], for which the “Log Pe” value in series [3] and in series [4] was -3.5 cm s-1 throughout. For the same compound, the Fa in series [5] came to 100%. Also, in series [6] (read-out: logD), the logD came out at 3.9.

For `CN/C(=N/CCSCc1nc[nH]c1C)NC#N` [CIMETIDINE], the “Log Pe” value in [3] and in series [4] was -4 cm s-1 throughout. Besides, the Fa in series [5] was 95%. Moreover, the logD in series [6] (read-out: logD) is 0.1.

`O=C(O)c1cc(/N=N/c2ccc(S(=O)(=O)Nc3ccccn3)cc2)ccc1O` [SULFASALAZINE]: the “Log Pe” value in series [3] and in series [4] was -4.9 cm s-1 throughout. Also, in series [6] (read-out: logD), the logD is -0.7.

As for `CN/C(=C/[N+](=O)[O-])NCCSCc1ccc(CN(C)C)o1` [RANITIDINE], the “Log Pe” value in [3] is recorded as -4.6 cm s-1; in [4], -4.5 cm s-1. Moreover, the Fa in series [5] was 50%. For the same compound, the logD in series [6] (read-out: logD) was -1.1.

Consider `CC(C)(C)NC[C@H](O)COc1nsnc1N1CCOCC1` [TIMOLOL], for which the logP in [7] is on record as -1. Besides, the “Log Pe” value in [3] is -4.4 cm s-1; in series [4], -4.2 cm s-1. Further, the “Log Pe,max” value in series [1] is given as -3.6. Also, the “Log Po” value in series [2] was -3.2. Further, the Fa in [5] worked out at 72%. For the same compound, the logD in [6] (read-out: logD) was -0.7.

In the case of `COCCc1ccc(OCC(O)CNC(C)C)cc1` (configuration not stated) [METOPROLOL], in series [7], the logP is recorded as -0.4. Moreover, the “Log Pe” value in series [3] and in series [4] was -4.2 cm s-1 throughout. For the same compound, the “Log Pe,max” value in [1] is listed as -3.6. The “Log Po” value in series [2] was -2.8. Besides, the logD in series [6] (read-out: logD) was -0.8.

Consider `O=C(O)Cc1ccccc1Nc1c(Cl)cccc1Cl` [DICLOFENAC], for which the “Log Pe,max” value in [1] is recorded as -3.7. Besides, in [2], the “Log Po” value is -1.3.

Consider `Nc1nc2c(ncn2COCCO)c(=O)[nH]1` [ACYCLOVIR], for which the “Log Pe” value in [3] and in series [4] was -4.8 cm s-1 in each case. Further, the log distribution coefficient (logD) in series [6] (read-out: logD) was -2.

On to `N=C(N)N/N=C/c1c(Cl)cccc1Cl` [GUANABENZ], for which, in [7], the logP is given as -1.6. The “Log Pe” value in series [3] is reported as -5 cm s-1; in series [4] it was -4.4 cm s-1. Moreover, the “Log Pe,max” value in series [1] is -4.9. Besides, the “Log Po” value in series [2] was -4.6. Besides, the logD in [6] (read-out: logD) stood at 0.9.
